Assay outcomes as filed in PubChem.
Rows were chosen to be rich in hits. Some 1.8% of all compounds tested hit in one or more screens of this group.
CHRM5 antagonist – antagonists of human muscarinic M5 receptor (CHRM5); P08912; CHO-hM5 cells, Fluo-8 calcium fluorescence, ACh EC80; inhibition, % at 3 µM; 0.59% of 360,000 active; AID 624040;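 active means inhibition above a per-plate cutoff, the mean of that plate's test compounds plus 3 SD, cut at about 27% in these data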;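 further: 0% = acetylcholine EC80 with DMSO and 100% = DMSO without agonist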
CHRM4 PAM – potentiates acetylcholine response at human M4 receptor; P08173; CHO-K1 hM4/Gqi5, Fluo-8 calcium fluorescence, ACh EC20; 0% = ACh EC20, 100% = maximal ACh; activation, % at 3 µM; 0.4% of 360,000 active;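 active means activation above its plate's cutoff, the mean activation of sample wells plus 3 SD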
Target sequence (P08173 whole entry, looked up): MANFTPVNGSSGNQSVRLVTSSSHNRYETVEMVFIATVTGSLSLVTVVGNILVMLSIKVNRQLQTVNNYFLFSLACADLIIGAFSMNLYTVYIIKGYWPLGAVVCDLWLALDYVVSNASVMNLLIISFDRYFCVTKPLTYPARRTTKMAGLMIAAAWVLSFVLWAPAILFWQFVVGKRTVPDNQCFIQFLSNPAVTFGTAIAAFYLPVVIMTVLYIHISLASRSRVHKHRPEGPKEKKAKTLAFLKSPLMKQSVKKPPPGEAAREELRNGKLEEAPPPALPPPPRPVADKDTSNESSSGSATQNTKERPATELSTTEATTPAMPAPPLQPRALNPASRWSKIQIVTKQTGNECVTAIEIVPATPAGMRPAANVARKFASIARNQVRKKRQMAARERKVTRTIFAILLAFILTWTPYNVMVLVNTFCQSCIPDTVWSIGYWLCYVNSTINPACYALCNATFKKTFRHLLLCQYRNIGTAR
M5 ag – CHRM5 agonism in calcium assay; P08912; CHO-K1 hM5 cells, Fluo-8 calcium fluorescence; 0% DMSO wells, 100% maximal acetylcholine response; activation, % at 3 µM; 0.19% of 360,000 active;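 active means activation above the run's mean over test compounds plus 3 SD, cut at about 23% in these data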;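 further: signal is peak over basal fluorescence ratio across the kinetic read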
CHRM4 antagonist – blocks acetylcholine activation of human M4 receptor; 0.73% of 360,000 active; P08173; inhibition, % at 3 µM; CHO-hM4 cells, ACh EC80, Fluo-8 calcium fluorescence;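 active means inhibition above its plate's cutoff, the mean inhibition of sample wells plus 3 SD, cut at about 27% in these data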;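 further: 0% = acetylcholine EC80 with DMSO and 100% = DMSO without agonist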
M5 PAM – positive allosteric modulators of human muscarinic M5 receptor; CHO-K1 hM5, Fluo-8 calcium, ACh EC20 PAM; 0% = ACh EC20, 100% = ACh EC100; activation, % at 3 µM; 0.3% of 360,000 active;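 active means activation above the run cutoff, the mean activation of all test compounds plus 3 SD, cut at about 18% in these data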
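Replicates: One well per compound, no replicates | System: Human M5 receptor in CHO-K1 cells | Benchmarks: Low control EC20 acetylcholine (0%), high control EC100 acetylcholine (100%) | Probe or stimulus: Acetylcholine, EC20 level | Times: Fluo-8 loading 80 min at 37 °C plus 30 min room temperature | Signal: Intracellular calcium via Fluo-8 fluorescence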
M4 ag – CHRM4 agonism in calcium assay | P08173 | CHO-K1 hM4/Gqi5, Fluo-8 calcium fluorescence; vehicle 0%, full acetylcholine response 100% | activation, % at 3 µM | 0.14% of 360,000 active;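 active means activation above the run mean over all test wells plus 3 SD, cut at about 32% in these data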;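 further: peak over basal fluorescence ratio per well then scaled between controls; 0% = DMSO wells and 100% = acetylcholine at EC100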
Active calls of the source: *; ! = not active in a repeat.

SMILES | CHRM5 antagonist | CHRM4 PAM | M5 ag | CHRM4 antagonist | M5 PAM | M4 ag
COc1cc(/C=C/C(=O)OC(C)C(=O)Nc2c(C)n(C)n(-c3ccccc3)c2=O)ccc1O (stereo not given) | 6 | -1 | 4 | 1 | -2 | 0
COc1cccc(CN2CC(C(=O)N3CCN(C(C)C)CC3)CCC2=O)c1 (stereo not given) | 6 | 3 | -5 | -3 | 1 | 0
N#CC(C#N)=C1C=C2C=C(N3CCOCC3)CCC2CC1 (stereo not given) | 24 | -25 | 37* | 29* | -16 | 52*
O=C(C[C@@H]1CC[C@H](NC(=O)Cc2ccccn2)[C@@H](CO)O1)NCCc1ccccc1 | 3 | 13 | -1 | 5 | 0 | 0
COc1ccc(C(O)(CCN2CCCCC2)C2CCCCC2)cc1 (stereo not given) | 64* | -20 | -11 | 75* | -23 | 0
O=C(CSc1nnc(Cn2nnc3ccccc32)o1)N(Cc1ccc(Cl)cc1)c1ccccc1 | 30* | -12 | 2 | 13 | -18 | 8
CN1CCC(Oc2ccccc2Sc2ccc(C(F)(F)F)cc2)CC1 | 14 | -6 | -9 | 6 | -20 | 1
CC1CCN(C(=O)c2[nH]cnc2C(=O)Nc2nccs2)CC1 | 1 | 3 | 2 | -4 | 0 | 1
CCc1c(-c2ccc(Br)cc2)ncn1Cc1cccc(-c2ccccc2)c1 | 72* | -17 | -6 | 50* | -20 | 3
Cc1cc(Br)ccc1NC(=O)CN1C(=O)C2C3CC(c4ccccc4)C(C3)C2C1=O (stereo not given) | 19 | -21 | 3 | 28* | -9 | 10
O=C(Nc1ccccc1)Nc1ccc(-n2ccc(C(F)(F)F)n2)cc1 | 51* | -62 | 6 | 45* | -36 | 25
COc1ccc(NC(=O)CCNC(=O)c2ccc([N+](=O)[O-])cc2)cc1S(=O)(=O)N1CCCCC1 | -2 | 22* | 3 | -14 | 4 | 0
Cc1cccc(NC(=O)CN2C(=O)NC3(CCCCCCC3)C2=O)c1C | 21 | 1 | 3 | -6 | 3 | 1
c1ccc(-c2nnc(-c3ccccc3)o2)cc1 | 6 | 4 | -1 | -9 | 1 | 1
O=C(Nc1cccc(OC(F)(F)F)c1)[C@@H]1O[C@H](CO)[C@H](O)[C@H](O)[C@H]1O | 3 | 2 | -1 | -1 | 2 | 0
CCCCn1c(N)c(N(CCC(C)C)C(=O)c2cc(Cl)nc3ccccc23)c(=O)[nH]c1=O | -13 | 9 | 3 | -3 | 26* | 0
CCc1ccc(OCC(=O)NNC(=O)c2cnccn2)c(Br)c1 | -5 | 20* | -5 | -19 | 3 | 1
CCCCN(C=O)c1c(CC)nc2ccc(C(=O)NCCOc3ccc(OC)cc3)cn12 | -7 | -2 | -2 | -36 | -6 | 11
CC[C@H](C)[C@H]1CNC(=S)N1CC1CCN(CCCCc2ccccc2)CC1 | 20 | -15 | -3 | 37* | -18 | 1
O=C1c2ccc(-c3ccc(F)cc3OCc3ccccc3)cc2S(=O)(=O)c2cccc(C(=O)N3CCCC3)c21 | 14 | -2 | 5 | 5 | -6 | 6
O=C1NC(=S)S/C1=C\c1cccc([N+](=O)[O-])c1 | 15 | -2 | 7 | -6 | 0 | 8
CN1CCN(CC/C=C2/c3ccccc3Sc3ccc(S(=O)(=O)N(C)C)cc32)CC1 | -2 | -6 | 0 | -3 | -9 | 7
Cc1nnc(NC(=O)CSc2nc3ccccc3o2)s1 | -6 | 32* | 3 | 6 | 2 | 1
CC(=O)Nc1cncc(-c2cnn(CC(C)C)c2)n1 | 1 | -2 | 1 | -2 | 0 | 2
CCC(C)(C)NC(=O)C(c1cccc(OC)c1OC)N(CCOC)C(=O)CCC(=O)Nc1cc(C)on1 (stereo not given) | 16 | -8 | -3 | 8 | 1 | -1
CC[C@H](C)C1OC(=O)[C@@H](C)[C@@H](CC)NC(=O)[C@H](C)N(C)C(=O)C(C)(C)C(=O)C(C)NC(=O)[C@H](Cc2ccc(OC)cc2)N(C)C(=O)[C@H](C(C)C)N(C)C(=O)CNC(=O)[C@H](CC(C)C)N(C)C(=O)CNC1=O (stereo not given in full) | -7 | 23* | 3 | -17 | 13 | 0
COC(=O)c1ccc(OCCN2CCCCCC2)cc1 | 7 | -18 | -10 | 19 | -5 | 0
